The subject of assay [1] is proteasome trypsin-like activity. The assay can be described thus: Proteasome-Glo assay in intact MM cells, trypsin-like activity. As to conditions: read-out: Trypsin-like IC50, 24 hours incubation. It counts as cell-based, human. Put shortly:
(§1)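 MM.1S, MM.1R and RPMI-8226 human myeloma lines were grown in RPMI medium with 10% FBS and antibiotics. Activity was read as luminescence with the Proteasome-Glo kit, following the manufacturer's protocol.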

For assay [2], the system named is proteasome chymotrypsin-like activity. The assay can be described thus: Proteasome-Glo assay in intact MM cells, chymotrypsin-like activity. The settings on record: read-out: Chymotrypsin-like IC50, 24 hours incubation. It counts as cell-based, human. In a few lines: as §1
In a further assay the test system is U266 cells. The assay can be described thus: Cellular proliferation assay. In kind it is cell-based. As to conditions: Homo sapiens, U-266, 48 h, read-out: IC50 (cell viability).
The next assay has as its system MM.1S cells. The assay can be described thus: In vitro cell invasion assay. The settings on record: MM.1S cells pretreated at IC50 value, Matrigel invasion chamber. It counts as cell-based, human.
Another assay has as its system RPMI-8226 cells. The assay can be described thus: Cellular proliferation assay. In kind it is cell-based. The settings on record: Homo sapiens, RPMI-8226, 48 h, read-out: IC50 (cell viability).

Like-named read-outs stand apart in the source and are kept apart here.

`CC(C)C[C@H](NC(=O)[C@H](Cc1ccccc1)NC(=O)c1cnccn1)B(O)O` [Bortezomib]: the concentration for half-maximal inhibition (IC50) is > 18 nM in assay [1] (MM1R cell line); > 18 nM in assay [1] (MM1S cell line); > 18 nM in assay [1] (RPMI822G cell line); > 18 nM in assay [1] (U266 cell line); […] in assay [2] (MM1R cell line); […] in assay [2] (MM1S cell line). Besides, the 50% inhibitory concentration (IC50) in assay [2] (RPMI822G cell line) worked out at […]; in assay [2] (U266 cell line), […]; in the assay on U266 cells it was 13.5 nM; in the assay on RPMI-8226 cells, […]. Also, the “inhibition of invasiveness compared to control” value in the assay on MM.1S cells is given as 37.42%.

In general, IC50 refers to the concentration that inhibits the measured activity by half.

The values above are taken from paper PMC4036123 (Cancer chemotherapy and pharmacology, 2014).
